Measured values as given in ChEMBL document CHEMBL1122019, “Synthesis and enzymic activity of 6-carbethoxy- and 6-ethoxy-3,7-disubstituted-pyrazolo[1,5-a]pyrimidines and related derivatives as adenosine cyclic 3' ,5'-phosphate phosphodiesterase inhibitors” (1982).

Key:
Oryctolagus cuniculus [1] = species on record: Oryctolagus cuniculus; assay: Ratio of I50 of compound and I50 of theophylline for inhibition of cAMP phosphodiesterase isolated from rabbit kidney
Oryctolagus cuniculus [2] = species on record: Oryctolagus cuniculus; assay: Ratio of I50 of compound and I50 of theophylline for inhibition of cAMP phosphodiesterase isolated from rabbit lung
How it was run: (§1)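 Partially purified cAMP PDEs from beef heart, rabbit lung and rabbit kidney. Assay mixture in 0.5 mL: 25 μmol Tris-HCl pH 7.5, 5 μmol MgCl2, 10–75 μg enzyme protein, 350 pmol [3H]cAMP, and at least seven inhibitor concentrations (0.5 μM–5 mM). 5'-AMP formed measured at at least three time points (3–12 min) to confirm linear rates. I50 read graphically from % inhibition vs log concentration; α = I50 compound / I50 theophylline, with theophylline run in each experiment.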

Sus scrofa [3] = species on record: Sus scrofa; assay: Inhibition of ADP-induced platelet aggregation at 50 ug/mL; format: functional
How it was run: (§2)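 Platelet-rich plasma from pig blood anticoagulated with sodium citrate (final 0.3 g/100 mL in blood), spun 500g for 20 min at 20 °C; about 2.0–8.0×10^8 platelets/mL, counted in duplicate. ADP-induced aggregation followed turbidimetrically at 600 nm with stirring (Born method). Criterion: 50% inhibition at ≤100 mcg/mL test compound, compared with adenosine as standard.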

Sus scrofa [4] = species on record: Sus scrofa; assay: Inhibition of ADP-induced platelet aggregation at 100 ug/mL; format: functional
How it was run: as §2

Bos taurus = species on record: Bos taurus; assay: Relative inhibition of bovine heart cAMP phosphodiesterase compared to theophylline
How it was run: as §1

[5] = tested on: cAMP phosphodiesterase (Bos taurus); assay: Relative inhibition of beef heart cAMP phosphodiesterase compared to theophylline; settings: target entry is the homologue from another species
Oryctolagus cuniculus [6] = species on record: Oryctolagus cuniculus; assay: Relative inhibition of rabbit lung cAMP Phosphodiesterase compared to theophylline
How it was run: as §1

Sus scrofa [7] = species on record: Sus scrofa; assay: Inhibition of ADP-induced platelet aggregation at 25 ug/mL; format: functional
How it was run: as §2

Oryctolagus cuniculus [8] = species on record: Oryctolagus cuniculus; assay: Relative inhibition of rabbit lung cAMP Phosphodiesterase compared to theophylline (Insoluble)
[9] = Inhibition of ADP-induced platelet aggregation at 100 ug/mL

CCCOc1c(OCC)cnc2c(CC)cnn12
Ratio (Oryctolagus cuniculus [1]): 1.3 | Ratio (Oryctolagus cuniculus [2]): 1.6

CCCNc1c(C(=O)OCC)cnc2c(CC)cnn12
Ratio (Oryctolagus cuniculus [1]): 3.2 | Ratio (Oryctolagus cuniculus [2]): 3.6

CCOC(=O)c1cnc2ccnn2c1NCCO
inhibition at 50 µg/mL (Sus scrofa [3]): 47% | Ratio (Oryctolagus cuniculus [1]): 0.3 | inhibition at 100 µg/mL (Sus scrofa [4]): 92% | Ratio (Oryctolagus cuniculus [2]): 1.5

CCOC(=O)c1cnc2ccnn2c1N(CC)CC
Ratio (Oryctolagus cuniculus [1]): 2 | Ratio (Oryctolagus cuniculus [2]): 1.8 | Ratio (Bos taurus): 2.3

Cc1cc(N2CCCCC2)n2nccc2n1
Ratio [5]: 1.5 | Ratio (Oryctolagus cuniculus [6]): 2.4

CCOC(=O)c1cnc2ccnn2c1NCC(=O)O
inhibition at 50 µg/mL (Sus scrofa [3]): 67% | Ratio (Oryctolagus cuniculus [1]): 1.2 | inhibition at 100 µg/mL (Sus scrofa [4]): 76% | Ratio (Oryctolagus cuniculus [2]): 1.7

CCCCNc1cc(C)nc2c(Br)cnn12
Ratio (Oryctolagus cuniculus [2]): 1.5

CCOC(=O)c1cnc2c(Br)cnn2c1N(CC)CC
Ratio (Oryctolagus cuniculus [1]): 6 | Ratio (Oryctolagus cuniculus [2]): 6 | Ratio (Bos taurus): 3.5

CCOC(=O)c1cnc2c(C(=O)OCC)cnn2c1O
inhibition at 50 µg/mL (Sus scrofa [3]): 23% | Ratio (Oryctolagus cuniculus [1]): 0.4 | inhibition at 100 µg/mL (Sus scrofa [4]): 68% | Ratio (Oryctolagus cuniculus [2]): 0.6

CCOC(=O)c1cnc2c(Br)cnn2c1N
inhibition at 100 µg/mL (Sus scrofa [4]): 68% | inhibition at 25 µg/mL (Sus scrofa [7]): 67% | Ratio (Oryctolagus cuniculus [8]): Insoluble

CCOC(=O)c1cnc2c(Br)cnn2c1NCC(=O)O
Ratio (Oryctolagus cuniculus [1]): 1.5 | Ratio (Oryctolagus cuniculus [2]): 2.4 | Ratio (Bos taurus): 2.6

CCCNc1c(OCC)cnc2c(CC)cnn12
Ratio (Oryctolagus cuniculus [1]): 3.4 | Ratio (Oryctolagus cuniculus [2]): 3.7

Cc1cc(NN)n2nccc2n1
Ratio (Oryctolagus cuniculus [2]): 1.5

CCCNc1c(C(=O)OCC)cnc2c(Br)cnn12
Ratio (Oryctolagus cuniculus [1]): 7.2 | inhibition at 100 µg/mL (Sus scrofa [4]): 50% | Ratio (Oryctolagus cuniculus [2]): 6

CCOC(=O)c1cnc2c([N+](=O)[O-])cnn2c1N
Ratio (Oryctolagus cuniculus [8]): Insoluble

CCOC(=O)c1cnc2ccnn2c1S
Ratio (Oryctolagus cuniculus [1]): 1 | Ratio (Oryctolagus cuniculus [2]): 2 | Ratio (Bos taurus): 1.2

CCOC(=O)c1cnc2ccnn2c1NN(C)C
Ratio (Oryctolagus cuniculus [1]): 1.1 | Ratio (Oryctolagus cuniculus [2]): 2

CCCOc1c(C(=O)OCC)cnc2c(Br)cnn12
Ratio (Oryctolagus cuniculus [1]): 1.8 | Ratio (Oryctolagus cuniculus [2]): 2.7

CCOC(=O)c1cnc2ccnn2c1SCC
Ratio (Oryctolagus cuniculus [1]): 0.8 | Ratio (Oryctolagus cuniculus [2]): 4.3

Nc1ncnc2c1ncn2[C@@H]1O[C@H](CO)[C@@H](O)[C@H]1O [ADENOSINE]
inhibition at 100 µg/mL [9]: 64%

CCOc1cnc2c(CC)cnn2c1NCC(=O)O
Ratio (Oryctolagus cuniculus [1]): 0.4 | Ratio (Oryctolagus cuniculus [2]): 0.7

CCCOc1cc(C)nc2c(CC)cnn12
Ratio (Oryctolagus cuniculus [2]): 5.4

Cc1cc(NCCO)n2nccc2n1
Ratio (Oryctolagus cuniculus [2]): 0.5

CCCOc1c(C(=O)OCC)cnc2c(CC)cnn12
Ratio (Oryctolagus cuniculus [1]): 2.4 | Ratio (Oryctolagus cuniculus [2]): 2.4

CCOC(=O)c1cnc2c(C(=O)OCC)cnn2c1N
inhibition at 50 µg/mL (Sus scrofa [3]): 47% | Ratio (Oryctolagus cuniculus [1]): 2 | inhibition at 100 µg/mL (Sus scrofa [4]): 96% | Ratio (Oryctolagus cuniculus [2]): 1.5 | Ratio (Bos taurus): 0.7

CCOC(=O)c1cnc2c(Br)cnn2c1O
inhibition at 50 µg/mL (Sus scrofa [3]): 34% | Ratio (Oryctolagus cuniculus [1]): 1 | inhibition at 100 µg/mL (Sus scrofa [4]): 88% | Ratio (Oryctolagus cuniculus [2]): 0.5

CCSc1cc(C)nc2c(CC)cnn12
Ratio (Oryctolagus cuniculus [2]): 8.9

COC(CNc1cc(C)nc2c(Br)cnn12)OC
Ratio (Oryctolagus cuniculus [2]): 6.8

CCCOc1c(C(=O)OCC)cnc2ccnn12
Ratio (Oryctolagus cuniculus [1]): 0.6 | Ratio (Oryctolagus cuniculus [2]): 0.6

CCOc1cnc2c(CC)cnn2c1NCCC(=O)O
Ratio (Oryctolagus cuniculus [1]): 0.6 | Ratio (Oryctolagus cuniculus [2]): 1

CCOC(=O)c1cnc2c(Br)cnn2c1NCCO
Ratio (Oryctolagus cuniculus [1]): 3.1 | inhibition at 100 µg/mL (Sus scrofa [4]): 72% | Ratio (Oryctolagus cuniculus [2]): 1.3

CCOC(=O)c1cnc2ccnn2c1N
inhibition at 50 µg/mL (Sus scrofa [3]): 50% | Ratio (Oryctolagus cuniculus [1]): 1 | inhibition at 100 µg/mL (Sus scrofa [4]): 94% | Ratio (Oryctolagus cuniculus [2]): 0.9

CCOC(=O)c1cnc2c(CC)cnn2c1SCC
Ratio (Oryctolagus cuniculus [1]): 5.5 | Ratio (Oryctolagus cuniculus [2]): 13

CCCNc1cc(C)nc2c(CC)cnn12
Ratio (Oryctolagus cuniculus [2]): 9.4

CCNc1c(C(=O)OCC)cnc2ccnn12
inhibition at 50 µg/mL (Sus scrofa [3]): 42% | Ratio (Oryctolagus cuniculus [1]): 5.2 | inhibition at 100 µg/mL (Sus scrofa [4]): 86% | Ratio (Oryctolagus cuniculus [2]): 4.3

CCNc1c(C(=O)OCC)cnc2c(Br)cnn12
Ratio (Oryctolagus cuniculus [1]): 8 | inhibition at 100 µg/mL (Sus scrofa [4]): 77% | Ratio (Oryctolagus cuniculus [2]): 4

CCOC(=O)c1cnc2c(CC)cnn2c1NN(C)C
Ratio (Oryctolagus cuniculus [1]): 1.4 | Ratio (Oryctolagus cuniculus [2]): 3.7

CCOc1cc(C)nc2ccnn12
Ratio (Oryctolagus cuniculus [2]): 1.4

CCCNc1c(C(=O)OCC)cnc2ccnn12
Ratio (Oryctolagus cuniculus [1]): 13 | Ratio (Oryctolagus cuniculus [2]): 5.9

CCOC(=O)c1cnc2ccnn2c1Cl
Ratio (Oryctolagus cuniculus [1]): 0.6 | Ratio (Oryctolagus cuniculus [2]): 0.6
